# Rows were chosen to be rich in hits. Some 4.6% of all compounds tested hit in one or more screens of this group.
# OX1R antag-1: antagonists of human orexin 1 receptor (OX1R) | OX1R-expressing cells, FRET antagonist read-out | inhibition, % at 6.6 µM | actives 1.8% (n = 330,000); in the data active = inhibition mostly above about 38%, no sharp cut-off; inactive = mostly below about 40%;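 note: 0% = agonist challenge alone and 100% = reference antagonist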
# GPR7 antagonist: GPR7 receptor antagonists, primary screen, cell-based, fluorescence, single concentration. inhibition, % at 4.4 µM. GPR7-expressing cells, fluorescence antagonist assay. Neuropeptides B/W receptor type 1 (Homo sapiens), P48145. actives 1.1% (n = 290,000); in the data active = inhibition above about 16%, passing the limit was not always enough;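 note: cells stimulated with the agonist NPW; 0% = agonist with vehicle and 100% = vehicle without agonist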
# Target sequence (P48145 whole entry, looked up): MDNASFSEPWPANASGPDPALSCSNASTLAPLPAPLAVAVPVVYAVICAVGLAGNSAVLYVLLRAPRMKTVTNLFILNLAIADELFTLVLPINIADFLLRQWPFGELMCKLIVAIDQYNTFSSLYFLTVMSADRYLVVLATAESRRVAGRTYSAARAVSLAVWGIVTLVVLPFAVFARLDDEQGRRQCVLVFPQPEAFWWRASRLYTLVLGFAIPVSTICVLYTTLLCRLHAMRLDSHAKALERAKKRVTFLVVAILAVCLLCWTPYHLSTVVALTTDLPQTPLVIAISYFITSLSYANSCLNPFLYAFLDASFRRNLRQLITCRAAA
# TAAR1 agonist: human TAAR1 agonists, primary screen, Fluo-8 calcium fluorescence, CHO RD-HGA16 cells; vehicle wells 0%, saturating PEA agonist 100%; actives 0.99% (n = 360,000); activation, % at 3 µM; Trace amine-associated receptor 1 (Homo sapiens), Q96RJ0;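 active = activation above the mean activation of all test compounds in the run plus 3 SD, cut at about 38% in these data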
# Target sequence (Q96RJ0 whole entry, looked up): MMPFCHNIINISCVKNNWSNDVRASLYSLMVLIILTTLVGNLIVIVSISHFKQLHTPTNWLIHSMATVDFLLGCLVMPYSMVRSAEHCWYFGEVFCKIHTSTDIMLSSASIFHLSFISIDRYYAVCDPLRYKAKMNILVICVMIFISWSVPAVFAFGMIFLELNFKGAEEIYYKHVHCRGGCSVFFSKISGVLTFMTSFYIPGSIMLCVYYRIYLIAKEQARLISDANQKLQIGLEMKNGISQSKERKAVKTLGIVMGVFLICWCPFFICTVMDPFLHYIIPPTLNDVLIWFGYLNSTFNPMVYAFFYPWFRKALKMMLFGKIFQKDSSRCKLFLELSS
#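 Test system: RD-HGA16 (CHO) cells co-expressing Gα16 and hTAAR1 / Benchmarks: DMSO vehicle as 0%, PEA at EC100 as 100% / Repeats: no replicates (n 1) / Measure: % activation from peak over basal fluorescence ratio, DMSO-to-PEA scaled / Timing: 17-24 h plating, Fluo-8 75 min 37 °C, 30 min RT / Technique: kinetic Fluo-8 calcium fluorescence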
# TAAR1 antagonist: human TAAR1 antagonists, primary screen, Fluo-8 calcium fluorescence, CHO RD-HGA16 cells | antagonist | inhibition, % at 3 µM | actives 1.5% (n = 360,000) | AID 624466, 2012;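 active = inhibition above a per-plate cutoff, the mean inhibition of test compounds on that plate plus 3 SD, cut at about 49% in these data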;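 note: 0% = DMSO plus EC80 beta-PEA response and 100% = DMSO alone without agonist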
#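 Test system – hTAAR1-expressing CHO RD-HGA16 cells, Gα16-coupled · Also added – β-PEA at EC80 concentration, post-compound challenge · Compound – 3 µM, single point · Incubation – dye loading 75 min at 37 °C, then 30 min room temperature · Measured by – Fluo-8 intracellular calcium dye fluorescence, real-time kinetic reads · Benchmarks – vehicle and agonist controls · Replicates – singlicate, one well per test compound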
# OX1R antag-2: OX1R (HCRTR1) antagonists, primary screen, fluorescence, CHO/OX1R cells, Fluo-8 calcium, orexin A; Fluo-8 calcium fluorescence; Orexin/Hypocretin receptor type 1 (Homo sapiens), O43613; inhibition, % at 5 µM; AID 434989, 2010; actives 0.43% (n = 330,000);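 active = inhibition above its plate's threshold, mean inhibition of all tested compounds on the plate plus 3 SD, cut at about 37% in these data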;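 note: 0% = orexin A challenge wells and 100% = SB-334867-A antagonist wells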
# CHO parental Ca: ATP-evoked calcium signal inhibitors, parental CHO, primary screen, counter-screen for OX1R antagonist project, cell-based, fluorescence, Fluo-8 calcium dye; parental CHO-K1, ATP-induced calcium, Fluo-8 fluorescence; inhibition, % at 5.6 µM; actives 0.63% (n = 330,000); AID 463079, 2010;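 active = inhibition above that plate's mean sample inhibition plus 3 SD, cut at about 26% in these data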;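 note: 0% = ATP-challenged DMSO wells and 100% = DMSO wells without ATP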
#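 Test system: untransfected parental CHO cell line; also added: ATP stimulus; dosing: 5.6 µM, single dose; signal: calcium-sensitive Fluo-8 fluorescence; measure: percent inhibition of ATP-evoked calcium rise, normalized to controls; benchmarks: low control ATP plus DMSO, high control DMSO only; replication: one well per compound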
# The depositor's hits bear a star; . = no result given.
SMILES,OX1R antag-1,GPR7 antagonist,TAAR1 agonist,TAAR1 antagonist,OX1R antag-2,CHO parental Ca
Cc1ccc(OCc2nnc(SCc3nc4ccccc4[nH]3)n2Cc2ccco2)cc1,62,-2,10,36,36,32*
COC(=O)c1cc(C(=O)OCC(=O)NCc2cccs2)cc([N+](=O)[O-])c1,31*,.,3,-9,-22,-18
c1ccc(-c2nc3ccccc3nc2-c2ccc(CN3CCC4(CC3)CNc3ccccc34)cc2)cc1,.,.,-2,-1,.,.
COC(=O)Nc1nn(-c2ccc(Cl)cc2)c(=O)c(C#N)c1C,59*,-8,4,-10,-3,3
COc1ccccc1C(c1nnnn1CCc1ccccc1)N1CCN(c2ccccc2)CC1 (stereo unspecified),17,23*,5,12,-14,-6
CC1(C)CC(=O)C2=C(C1)N=C1c3ccccc3C(=O)C1C2c1ccc(Cl)cc1 (stereo unspecified),96*,-10,28,24,19,-18
COC(=O)c1ccc(NC(=O)CSc2ccccc2)cc1,9,-2,2,-14,54*,54*
Cc1cccc(-n2c(C)cc(/C=C3\C(=N)N4N=C(CC(C)C)SC4=NC3=O)c2C)c1,12,-2,2,9,-2,-15
CCc1ccc(NC(=S)NCc2ccccc2)cc1,15,9,1,-20,-11,13
CSc1ncnc2c1ncn2CCCN1CCN(c2ccccn2)CC1,.,.,4,-12,.,.
CCCN(C(=O)CCc1cn(CCC)c2ccccc12)c1ccc(N(C)c2ccccn2)cc1,.,.,0,27,.,.
O=C(N[C@@H](Cc1cccnc1)C(=O)N1CCC[C@H]1C(=O)NCc1ccccc1)c1ccc(Cl)c(Cl)c1,.,.,-1,-2,.,.
C=CCn1c(-c2ccc(S(=O)(=O)N3CCOCC3)cc2)csc1=Nc1ccccc1,19,-6,8,20,4,39*
O=C(Nc1ccc(Br)cc1)c1cc([N+](=O)[O-])cc([N+](=O)[O-])c1,28,-7,11,11,-12,6
Cc1ccc(NC(=O)/C(=C\c2cccc([N+](=O)[O-])c2)NC(=O)c2cccs2)cc1,52*,1,4,-8,7,-1
COc1ccc(CNC(=O)c2sc(=O)n(Cc3cc(C(C)=O)ccc3OC)c2C)cc1,.,.,6,-15,.,.
O=c1[nH]cnc2ncc(-c3ccc(O)cc3)nc12,60*,.,4,-17,1,-9
Cc1cc2cc(CNC(=O)C3CCCC3)ccc2n1C,15,.,1,-28,-29,-17
COc1ccccc1NC(=O)c1ccccc1C(=O)Nc1ccccc1OC,22,-11,2,22,-21,-14
Cc1ccc(N(C)S(=O)(=O)c2cccc(C(=O)OCC(=O)c3c(N)n(C)c(=O)n(C)c3=O)c2)cc1,27,.,18,66*,10,9
COc1ccc(-c2cn3cc(Cl)ccc3n2)cc1OC,45*,-4,-4,-26,19,-19
COc1ccc(C(C)C)cc1S(=O)(=O)Nc1cccnc1,.,.,1,-1,.,.
COc1ccc(CNC(=O)CN2C(=O)c3ccc([N+](=O)[O-])cc3C2=O)cc1,76*,2,6,-7,-22,-12
COC(=O)c1sccc1NC(=O)Nc1cccc(C)c1,35,-13,-1,10,-26,-29
Cc1nc2ccccc2c(=O)n1NC(=O)C1CC1C (stereo unspecified),8,-11,0,-1,-7,0
SMILES,OX1R antag-1,GPR7 antagonist,TAAR1 agonist,TAAR1 antagonist,OX1R antag-2,CHO parental Ca
O=C1/C(=C\c2c(NCCOCCO)nc3ccccn3c2=O)SC(=S)N1Cc1ccco1,-6,6,41*,62*,37,34*
COc1cc(/C=N\NC(=O)c2ccc(Cn3nc([N+](=O)[O-])c(Cl)c3C)o2)ccc1O,17,16,12,49*,-1,-1
CCOC(=O)C1=C(CSc2nc3ccccc3s2)NC(=O)NC1c1cc(C)ccc1C (stereo unspecified),49*,-4,-1,1,27,-29
CCCCC(=O)N(C)c1c(CC)nc2c(OCCOc3ccccc3)cccn12,.,.,-1,-20,.,.
CCCOc1ccc(-c2c(C(=O)N/N=C/c3ccc(OCC)cc3)nnn2-c2nonc2N)cc1,19,-6,16,-25,-31,-21
Nc1[nH]c(C(=O)c2ccccc2)c(-c2ccc(Cl)cc2)c1C(=O)c1c[nH]c2ccccc12,.,.,0,-6,.,.
c1ccc(-c2nnc(-c3ccccc3)c(-c3c[nH]c4ccccc34)n2)cc1,32,19,6,0,-10,1
O=C(NCc1ccccc1)[C@H]1CCCN1C(=O)[C@H]1CCCN1C(=O)c1ccc(F)c(C(F)(F)F)c1,.,.,-1,-15,.,.
Cc1cc(C)c(N=C2C(=O)Nc3ccccc32)c(C)c1,38*,12,4,-3,8,-6
COc1cc(/C=N/NC(=O)c2cc3c(ccc4ccccc43)o2)cc(OC)c1O,53*,5,9,33,7,-9
C[C@@H]1ON(C)[C@H]2C[C@H]3c4[nH]c5c(-c6ccccc6F)cccc5c4CCN3C(=O)[C@@H]12,.,.,4,20,.,.
CC1CS(=O)(=O)CCN1N=Cc1ccc([N+](=O)[O-])o1 (stereo unspecified),53*,.,0,-15,-5,-6
O=C(NCCc1ccccc1F)C1CCCN1S(=O)(=O)c1ccccc1 (stereo unspecified),14,-1,12,-8,-5,-13
O=C1c2ccccc2C(=O)N1Nc1ccc([N+](=O)[O-])cc1[N+](=O)[O-],68*,-6,1,12,-21,-7
CNCc1ccc(OCc2ccccc2)c(OC)c1,6,-7,2,11,-12,-13
CN(C)C(=O)CSc1nnc(-c2cc(-c3cccs3)nc3ccccc23)o1,37,-13,15,50*,-9,-34
O=C(CCC1CCCCC1)NCCN1C2=NC[C@H](Cc3ccccc3)N2C[C@H]1Cc1ccc(O)cc1,34,29,24,-9,-16,-26

# Screening data deposited in PubChem BioAssay by The Scripps Research Institute Molecular Screening Center.
